The text below walks through data of ChEMBL document CHEMBL4373643, “Synthesis and biological evaluation of structurally diverse α-conformationally restricted chalcones and related analogues” (Medchemcomm, 2019).

The target of one data set is Tubulin. Kind of data set: Inhibition of tubulin polymerization (unknown origin) incubated for 10 mins by spectrophotometry. Format: protein-complex assay, Homo sapiens.
For another data set, the system named is DU-145. Kind of data set: Cytotoxicity against human DU145 cells assessed as reduction in cell viability incubated for 48 hrs by SRB assay. The settings on record: DU-145, 48 h. Format: functional. The procedure, abridged:
(§1)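 Cells from ATCC, plated at 7000–8000 cells/well in DMEM with 5% FBS and 1% gentamicin and left 24 h at 37 °C, 5% CO2. Compounds from a 10 mg mL–1 DMSO stock were serially diluted and added for 48 h. Cells were fixed with TCA (10% final), stained with SRB, and the dye solubilized in 10 mM Tris. A540 was normalized to A630, and GI50 was taken as 50% reduction in net protein increase.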
A general note: The SRB assay estimates cell density from bound dye.

The next data set has as its system NCI-H460. Kind of data set: Cytotoxicity against human NCI-H460 cells assessed as reduction in cell viability incubated for 48 hrs by SRB assay. It is filed as functional. Particulars: NCI-H460, 48 h. An outline of the steps: as §1
For the next data set, the system named is SK-OV-3. Kind of data set: Cytotoxicity against human SKOV3 cells assessed as reduction in cell viability incubated for 48 hrs by SRB assay. Format: functional. Particulars: SK-OV-3, 48 h. An outline of the steps: as §1
Another data set relates to HUVEC. Put plainly: Cytotoxicity against HUVEC assessed as reduction in cell viability incubated for 48 hrs by SRB assay. It is filed as cell-based. Particulars: human. An outline of the steps:
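HUVECs were grown in M200 with VEGF kit supplements in collagen I coated flasks, then plated at 9000 cells/well and given 48 h to attach. Compounds were added as 10-fold serial dilutions in M200 with LSGS kit, 1% gentamicin and 1% amphotericin B. Growth was read by SRB assay, and GI50 was taken as the concentration inhibiting growth by 50%.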

Another data set addresses Tubulin (Homo sapiens) (UniProt P68371+Q9H4B7+P0DPH7+P68366+Q13509+Q71U36+P04350+Q3ZCM7+P07437+P68363+Q9BQE3+Q6PEY2+Q13885+Q9BVA1+Q9BUF5). Kind of data set: Inhibition of [3H]colchicine binding to tubulin (unknown origin) at 5 uM incubated for 10 mins by scintillation counting method relative to control. It is filed as protein-complex assay.
A short description of data set [1]: Selectivity index, ratio of GI50 for HUVEC to GI50 for human SKOV3 cells. It is filed as toxicity. Particulars: HUVEC versus SKOV3 cells, read-out: RatioGI50.
The nature of data set [2]: Selectivity index, ratio of GI50 for HUVEC to GI50 for human NCI-H460 cells. It is filed as toxicity. The settings on record: HUVEC versus NCI-H460 cells, read-out: RatioGI50.
Data set [3] can be described thus: Selectivity index, ratio of GI50 for HUVEC to GI50 for human DU145 cells. Format: toxicity. The settings on record: HUVEC versus DU145 cells, read-out: RatioGI50.

As usually defined, the IC50 is the concentration needed to halve the response being measured. By GI50 is commonly meant the concentration giving 50% growth inhibition. The molecule `COc1ccc2c(c1C#N)CC/C(=C\c1cc(OC)c(OC)c(OC)c1)C2=O` displayed an IC50 against Tubulin above 20 µM. In addition, the figures for the GI50 in the data set with DU-145, in the data set on NCI-H460 and in the data set on SK-OV-3 were 57.2 µM, 44.4 µM and 33.3 µM, respectively.

Turning to `COc1cc(Cc2ccc3c(O)c(OC)ccc3c2O)cc(OC)c1OC`, the GI50 with DU-145 stood at 23.4 µM; in the data set with NCI-H460, 24.4 µM; with SK-OV-3, 21.9 µM.

As for `COc1cccc2c1C(=O)c1c(O)c3c(c(O)c1C2=O)C[C@@](O)(C(=O)CO)C[C@@H]3O[C@H]1C[C@H](N)[C@H](O)[C@H](C)O1` [DOXORUBICIN], the GI50 amounted to 0.108 µM with DU-145, 0.0547 µM in the data set with NCI-H460 and 0.0875 µM with SK-OV-3.

Regarding `COc1ccc2c(c1O)CCC(=C\c1cc(OC)c(OC)c(OC)c1)/C2=N\O`, the IC50 at Tubulin was above 20 µM. The GI50 worked out at 23.9 µM with DU-145, 22.8 µM with NCI-H460 and 38.2 µM with SK-OV-3.

For the molecule `COc1ccc2c(c1Br)CCC/C(=C\c1cc(OC)c(OC)c(OC)c1)C2=O`, the IC50 against Tubulin is above 20 µM. Further, the GI50 came out at 9.91 µM with DU-145, 4.44 µM with NCI-H460 and 8.5 µM in the data set on SK-OV-3.

On to `COc1ccc2c(c1Br)CCC(=C\c1cc(OC)c(OC)c(OC)c1)/C2=N\O`, for which the IC50 at Tubulin was above 20 µM. Further, the GI50 came to 50.1 µM in the data set on DU-145, 47 µM with NCI-H460 and 80.1 µM with SK-OV-3.

On to `COc1ccc2c(c1)CCC/C(=C\c1cc(OC)c(OC)c(OC)c1)C2=O`, for which the IC50 against Tubulin is above 20 µM. For the same molecule, the GI50 with DU-145 stood at 9.71 µM; with NCI-H460, 6.57 µM; in the data set on SK-OV-3, 12 µM.

The term inhibition denotes the change of the read-out against control, counted positive when it falls. `COc1ccc2c(c1N)CCC/C(=C\c1cc(OC)c(OC)c(OC)c1)C2=O`: in the data set on HUVEC, the Activity entry is “Non-Toxic”. In addition, the IC50 on Tubulin is above 20 µM. Further, the inhibition on Tubulin (Homo sapiens) was found to be 0.34%. For the same molecule, the GI50 in the data set on DU-145 came to 0.237 µM; in the data set with NCI-H460, 0.733 µM; in the data set with SK-OV-3, 0.936 µM. The selectivity ratio in data set [1], in data set [2] and in data set [3] was 100 each time.

For the molecule `COc1ccc2c(c1O)CCC/C(=C\c1cc(OC)c(OC)c(OC)c1)C2=O`, the Activity result in the data set with HUVEC is recorded as “Non-Toxic”. At Tubulin, the IC50 was above 20 µM. At Tubulin (Homo sapiens), this molecule registered an inhibition of 14%. The GI50 was 0.456 µM with DU-145, 0.635 µM in the data set with NCI-H460 and 0.941 µM in the data set with SK-OV-3. The selectivity ratio in data set [1], in [2] and in data set [3] was 10 each time.

In the case of `CC(=O)O[C@H]1C(=O)[C@@]2(C)[C@H]([C@H](OC(=O)c3ccccc3)[C@]3(O)C[C@H](OC(=O)[C@H](O)[C@@H](NC(=O)c4ccccc4)c4ccccc4)C(C)=C1C3(C)C)[C@]1(OC(C)=O)CO[C@@H]1C[C@@H]2O` [PACLITAXEL], the results for the GI50 with DU-145, in the data set with NCI-H460 and with SK-OV-3 were 0.00152 µM, 0.00165 µM and 0.00136 µM, respectively.

On to `COc1ccc(/C=C\c2cc(OC)c(OC)c(OC)c2)cc1O` [COMBRETASTATIN A4], for which the GI50 was 0.00602 µM in the data set with DU-145, 0.005 µM with NCI-H460 and 0.00506 µM in the data set with SK-OV-3.

Take `COc1ccc2c(c1N)CC/C(=C\c1cc(OC)c(OC)c(OC)c1)C2=O`: the Activity entry in the data set on HUVEC is listed as “Toxic”. In addition, the IC50 at Tubulin is above 20 µM. Also, the GI50 in the data set on DU-145 was 32.4 µM; in the data set with NCI-H460, 46.4 µM; with SK-OV-3, above 135 µM.

At Tubulin, `COc1ccc2c(c1)CC/C(=C\c1cc(OC)c(OC)c(OC)c1)C2=O` came in with an IC50 above 20 µM. For the same molecule, the GI50 with DU-145 was determined as 22.6 µM; in the data set with NCI-H460, 22.4 µM; with SK-OV-3 it was 40.3 µM.

For `COc1ccc2c(c1Br)CC[C@H]1[C@H](c3cc(OC)c(OC)c(OC)c3)[C@@H]21`, at Tubulin, the IC50 was above 20 µM. Further, the values for the GI50 in the data set on DU-145, in the data set with NCI-H460 and in the data set on SK-OV-3 were 61.5 µM, 59.2 µM and 108 µM, respectively.

With `COc1cc(Cc2ccc3c(Br)c(OC)ccc3c2O)cc(OC)c1OC`, the GI50 in the data set with DU-145 was determined as 6.17 µM; with NCI-H460, 5.92 µM; in the data set on SK-OV-3, 18.3 µM.

In turn, `COc1ccc2c(c1)CC[C@H]1[C@H](c3cc(OC)c(OC)c(OC)c3)[C@@H]21` gave an IC50 against Tubulin above 20 µM. Moreover, the values for the GI50 in the data set on DU-145, in the data set with NCI-H460 and in the data set with SK-OV-3 were 41.1 µM, 38.8 µM and 54.5 µM, respectively.

The molecule `COc1cc(/C=C2\CCc3c(ccc(OC)c3[N+](=O)[O-])C2=O)cc(OC)c1OC` returned an IC50 against Tubulin above 20 µM. The GI50 stood at 37.6 µM in the data set on DU-145, 36.3 µM in the data set with NCI-H460 and 23.5 µM with SK-OV-3.

At Tubulin, `COc1ccc2c(c1Br)CC/C(=C\c1cc(OC)c(OC)c(OC)c1)C2=O` gave an IC50 above 20 µM. Besides, the concentration for 50% growth inhibition (GI50) amounted to 27.6 µM in the data set with DU-145, 22.6 µM with NCI-H460 and 29.6 µM with SK-OV-3.

Regarding `COc1cc(Cc2ccc3c(N)c(OC)ccc3c2O)cc(OC)c1OC`, the GI50 is 49.7 µM with DU-145, 65.2 µM with NCI-H460 and 16.4 µM in the data set on SK-OV-3.

For the molecule `COc1ccc2c(O)c(Cc3cc(OC)c(OC)c(OC)c3)ccc2c1`, the Activity result in the data set with HUVEC is listed as “Toxic”. At Tubulin, this molecule registered an IC50 of 17 µM. In addition, the GI50 amounted to 8.84 µM in the data set on DU-145, 13.4 µM in the data set on NCI-H460 and 7.5 µM in the data set on SK-OV-3.

`COc1cc(/C=C2\CCCc3c(ccc(OC)c3[N+](=O)[O-])C2=O)cc(OC)c1OC` showed an IC50 against Tubulin above 20 µM. Moreover, the GI50 was found to be 5.94 µM with DU-145, 5.96 µM in the data set with NCI-H460 and 16.1 µM in the data set with SK-OV-3.

As for `COc1ccc2c(c1O)CC/C(=C\c1cc(OC)c(OC)c(OC)c1)C2=O`, in the data set with HUVEC, the Activity entry is reported as “Toxic”. The IC50 against Tubulin is above 20 µM. For the same molecule, the GI50 in the data set with DU-145 worked out at 5.49 µM; in the data set on NCI-H460, 6.44 µM; in the data set on SK-OV-3 it was 6.29 µM.

In the case of `COc1cc(Cc2ccc3c([N+](=O)[O-])c(OC)ccc3c2O)cc(OC)c1OC`, the GI50 with DU-145 is 18.6 µM; in the data set with NCI-H460, 22.9 µM; in the data set on SK-OV-3 it was 21 µM.
